The values below come from ChEMBL document CHEMBL3853347, “PUMA-dependent apoptosis in NSCLC cancer cells by a dimeric β-carboline” (Bioorg Med Chem Lett, 2016).

Calls of active or inactive are those of the source. The rule behind the calls is not given here.

The nature of series [1]: Cytotoxicity against human IMR90 cells assessed as decrease in cell viability after 48 hrs by Alamar blue assay. The class given is toxicity, cell-based, IMR-90.
Series [2] is described as follows: Cytotoxicity against human NCI-H1373 cells assessed as decrease in cell viability after 48 hrs by Alamar blue assay. Format: functional, cell-based. Conditions: NCI-H1373, 48 h.
Series [3] in a line: Drug localization in lysosomes of human NCI-H1299 cells at 20 uM after 1 hr by mitotracker green FM/lysotracker red DND-99 staining based confocal microscopy. The class given is ADME, cell-based, Lysosome. The settings on record: nci-h1299, 1 h. Summed up:
(§1)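 Live H1299 cells exposed to compound for 1 hr, then co-stained with MitoTracker Green FM (mitochondria) and LysoTracker Red DND-99 (lysosomes). Localization was read by live confocal microscopy using the β-carboline's intrinsic fluorescence (Ex/Em 358/461 nm), compared against the organelle stains.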

Series [4] can be described thus: Cytotoxicity against human NCI-H2009 cells assessed as decrease in cell viability after 48 hrs by Alamar blue assay. The class given is functional, cell-based. Conditions: NCI-H2009, 48 h.
The nature of series [5]: Cytotoxicity against human NCI-H1993 cells assessed as decrease in cell viability after 48 hrs by Alamar blue assay. The class given is functional, cell-based. Conditions: NCI-H1993, 48 h. Background: Alamar Blue is a resazurin reagent that responds to reducing activity.
A short description of series [6]: Cytotoxicity against human NCI-H1299 cells assessed as decrease in cell viability after 48 hrs by Alamar blue assay. The class given is functional, cell-based. The settings on record: NCI-H1299, 48 h.
For series [7], the system named is NCI-H1299. As to the kind of experiment: Induction of apoptosis in human NCI-H1299 cells assessed as apoptotic cells at 15 uM after 48 hrs by annexin V-phycoerythrin/7-AAD staining based flow cytometry (reference value: 4%). Format: functional. On the technique in general: In flow cytometry, cells or beads pass a laser one at a time.
Series [8] in a line: Cytotoxicity against human NCI-H441 cells assessed as decrease in cell viability after 48 hrs by Alamar blue assay. Format: functional, cell-based. The settings on record: NCI-H441, 48 h.
The subject of series [9] is NCI-H1299. As to the kind of experiment: Induction of autophagy in human NCI-H1299 cells transfected with GFP-LC3 assessed as increase in LC3-2 level at 20 uM after 24 hr by DAPI staining based immunofluorescence assay. Format: functional, cell-based. The essentials: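 H1299 cells transiently transfected with GFP-LC3, then treated 24 hrs with compound (3–20 μM) or DMSO. GFP-LC3 puncta were imaged by confocal microscopy and counted per cell; n=30 cells, s.d.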

Series [10] in a line: Cytotoxicity against human A549 cells assessed as decrease in cell viability after 48 hrs by Alamar blue assay. Format: functional, cell-based. The settings on record: A549, 48 h.
The test system of series [11] is NCI-H1299. As to the kind of experiment: Induction of apoptosis in human NCI-H1299 cells assessed as increase in cleaved caspase 3 level after 24 hrs by immunofluorescence based confocal microscopy. The class given is functional, cell-based. The essentials: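 H1299 cells treated 24 hrs with compound (5 or 20 μM) or DMSO, then immunostained for active caspase 3 and imaged by confocal microscopy. Apoptotic fraction was calculated as cells expressing active caspase over total cells; n=3, s.d.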

The test system of series [12] is NCI-H1299. As to the kind of experiment: Induction of autophagy in human NCI-H1299 cells assessed as increase in p62/SQSTM1 level at 3 to 10 uM after 24 hr by Western blot analysis. Format: functional, cell-based. The essentials:
(§2)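 H1299 cells incubated 24 hrs with compound (3, 5, 10 or 20 μM) or DMSO. LC3 (LC3II band) and p62/SQSTM1 were detected by western blot.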
In general terms: Immunoblotting shows a protein as a band on a membrane.

The nature of series [13]: Drug localization in lysosomes of human NCI-H1299 cells at 10 uM after 1 hr by mitotracker green FM/lysotracker red DND-99 staining based confocal microscopy. Format: ADME, cell-based, Lysosome. Conditions: nci-h1299, 1 h. The essentials: as §1
The test system of series [14] is NCI-H1299. As to the kind of experiment: Induction of apoptosis in human NCI-H1299 cells assessed as increase in cleaved caspase 3 level after 24 hrs by Western blot analysis. The class given is functional, cell-based. Summed up: (§3)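 H1299 cells treated 24 hrs with compound (3, 5, 10 or 20 μM) or DMSO. Lysates were probed by western blot for apoptotic markers: cleaved caspase 3, cleaved lamin A and cleaved PARP.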

Series [15] has as its system NCI-H1299. As to the kind of experiment: Induction of apoptosis in human NCI-H1299 cells assessed as increase in cleaved lamin A level at 3 to 10 uM after 24 hrs by Western blot analysis. The class given is functional, cell-based. Summed up: as §3
A short description of series [16]: Upregulation of PUMA expression in human NCI-H1299 cells assessed as after 24 hrs by Western blot analysis. Format: functional, cell-based. Summed up:
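PUMA protein measured by western blot in H1299 cells after 24 hrs with compound (3, 5, 10 or 20 μM) or DMSO.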

Series [17] has as its system NCI-H1299. As to the kind of experiment: Induction of autophagy in human NCI-H1299 cells transfected with GFP-LC3 assessed as increase in LC3-2 level at 3 to 10 uM after 24 hr by DAPI staining based immunofluorescence assay. The class given is functional, cell-based.
For series [18], the system named is NCI-H1299. As to the kind of experiment: Induction of autophagy in human NCI-H1299 cells assessed as increase in LC3-2 level after 24 hr by Western blot analysis. Format: functional, cell-based. The essentials: as §2
Series [19] relates to NCI-H1299. As to the kind of experiment: Induction of apoptosis in human NCI-H1299 cells assessed as apoptotic cells at 3 uM after 48 hrs by annexin V-phycoerythrin/7-AAD staining based flow cytometry (reference value: 4%). The class given is functional.
The test system of series [20] is NCI-H1299. As to the kind of experiment: Induction of apoptosis in human NCI-H1299 cells assessed as increase in cleaved PARP level at 3 to 10 uM after 24 hrs by Western blot analysis. Format: functional, cell-based. Summed up:
as §3

As usually defined, the IC50 is the concentration needed to halve the response being measured. With `CN(CCN)CCNCc1nccc2c1[nH]c1ccccc12`, the IC50 at 48 h in series [1] turned out to be 12.9 µM. Further, the half-inhibitory concentration (IC50) was determined as 13.2 µM in [2]; 8.9 µM in series [4]; 9.3 µM in series [5]; 15.1 µM in series [6]; 4.3 µM in series [8]; 20.5 µM in [10]. Further, the Drug uptake result in [3] is recorded as “Active”. Besides, in series [7], the Activity is given as 11%. Further, the result in series [9] was Active.
With `CN(CCNCc1nccc2c1[nH]c1ccccc12)CCNCc1nccc2c1[nH]c1ccccc12`, the IC50 at 48 h in series [1] is 5.6 µM. Further, the concentration for half-maximal inhibition (IC50) in series [2] was found to be 3.3 µM; in series [4] it was 1.4 µM; in series [5], 1.2 µM; in series [6], 1.6 µM; in [8], 0.7 µM; in series [10], 2.9 µM. In addition, the Activity entry was “Dose-dependent effect” in series [11]; “Dose-dependent effect” in [14]; “Dose-dependent effect” in series [16]; “Dose-dependent effect” in [18]; 97% in series [19]. For the same molecule, the outcome in series [12], in series [15], in series [17] and in [20] was Active. In addition, the Drug uptake result in series [13] is listed as “Active”.
On to `O[C@]12C=C(c3nccc4c3[nH]c3ccccc34)[C@@H]3CCN(CCCC/C=C\CC1)C[C@@]31C[C@@H]3/C=C\CCCCN3[C@H]12` [MANZAMINE A], for which, in series [1], the IC50 at 48 h is 6.8 µM. The IC50 in series [2] is 2.1 µM; in series [4] it was 1.6 µM; in series [5], 3.9 µM; in series [6], 1.5 µM; in [8] it was 1.1 µM; in series [10], 2.3 µM. Moreover, in series [17], the outcome was Active.
